Measurements taken from ChEMBL document CHEMBL4765453, “Phenanthrolinic analogs of quinolones show antibacterial activity against M. tuberculosis” (Eur J Med Chem, 2020).
In brackets after ≈: the same amount, converted by molar mass.

These compounds were tested on Mycobacterium tuberculosis (assay: Antibacterial activity against Mycobacterium bovis BCG measured after 7 days by resazurin microtiter assay). Conditions: variant bovis BCG, 168 h, time 7 day.
Assay type: functional
Method in brief: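 Resazurin microtiter assay with two-fold drug dilutions in complete 7H9 broth. Exponential-phase cells are diluted to a final OD600 of 0.005 in 7H9 without Tween. Incubation is 7 days at 37°C, then 0.01% resazurin is added and plates are held 24 h more. MIC is the lowest concentration preventing the blue-to-pink change. Each MIC is determined three times in duplicate experiments.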

| SMILES | MIC90 [µM] |
| --- | --- |
| Cn1cc(C(=O)O)c(=O)c2cc([N+](=O)[O-])c3cccnc3c21 | 1.4 (≈ 0.419 µg/mL) |
| CCOC(=O)c1cn(C)c2c(cc([N+](=O)[O-])c3cccnc32)c1=O | 2.35 (≈ 0.769 µg/mL) |
| CCn1cc(C(=O)O)c(=O)c2cc([N+](=O)[O-])c3cccnc3c21 | 2.67 (≈ 0.836 µg/mL) |
| CCOC(=O)c1cn(CC)c2c(cc([N+](=O)[O-])c3cccnc32)c1=O | 2.5 (≈ 0.853 µg/mL) |
| NCC[C@H](O)C(=O)N[C@@H]1C[C@H](N)[C@@H](O[C@H]2O[C@H](CN)[C@@H](O)[C@H](O)[C@H]2O)[C@H](O)[C@H]1O[C@H]1O[C@H](CO)[C@@H](O)[C@H](N)[C@H]1O [AMIKACIN] | 0.46 (≈ 0.269 µg/mL) |
| CC1COc2c(N3CCN(C)CC3)c(F)cc3c(=O)c(C(=O)O)cn1c23 (stereo unspecified) [OFLOXACIN] | 1.73 (≈ 0.625 µg/mL) |
